Screening data from PubChem BioAssay.
MrgX1 PAM – allosterically activates human MrgX1 receptor signaling; MrgX1-HEK293, Fluo-4 calcium flux, FDSS; active compounds read high; AID 588675; B-score at 10 µM; Q96LB2; hit rate 0.63% among 310,000;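 active = plate-corrected calcium response at least 3 library SD above typical, normal starting fluorescence, not activating the receptor alone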;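 note: compound read alongside a low EC10 to EC30 dose of BAM8-22 agonist; peak minus trough fluorescence over baseline measured at the second addition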
Target sequence (Q96LB2 whole entry, looked up): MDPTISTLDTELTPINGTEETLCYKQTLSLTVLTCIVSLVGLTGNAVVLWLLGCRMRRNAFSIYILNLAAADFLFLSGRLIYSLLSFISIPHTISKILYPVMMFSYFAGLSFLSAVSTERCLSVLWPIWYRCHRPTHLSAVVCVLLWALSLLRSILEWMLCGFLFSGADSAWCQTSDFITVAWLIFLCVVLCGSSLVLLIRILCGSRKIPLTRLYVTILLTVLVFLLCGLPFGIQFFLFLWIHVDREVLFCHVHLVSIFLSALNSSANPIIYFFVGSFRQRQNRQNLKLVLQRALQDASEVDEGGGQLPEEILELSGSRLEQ
RGS4 inh – human RGS4 inhibition; P49798; HEK293 M3R/RGS4 inducible, Fluo-4 calcium flux; active compounds read high; triggered by carbachol at its EC20; B-score at 10 µM; hit rate 0.45% among 310,000; AID 463165;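 active = B-score, a plate-corrected calcium signal, over three deviations above library mean, with baseline fluorescence within five deviations of library mean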;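 note: RGS4 expression induced by doxycycline in cells with stable M3 receptor; B-score is computed from the integrated fluorescence ratio over baseline after carbachol; higher B-score means a larger calcium signal and so more RGS4 inhibition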
Target sequence (P49798 whole entry, looked up): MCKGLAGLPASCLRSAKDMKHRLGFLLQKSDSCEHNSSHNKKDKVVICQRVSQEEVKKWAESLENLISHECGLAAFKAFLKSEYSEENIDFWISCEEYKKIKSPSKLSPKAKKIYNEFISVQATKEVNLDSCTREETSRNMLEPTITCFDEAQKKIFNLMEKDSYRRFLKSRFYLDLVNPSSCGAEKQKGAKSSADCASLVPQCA
RGS4 pot – potentiators or activators of RGS4 | AID 463111 | HEK293 M3R/inducible RGS4, carbachol calcium flux Fluo4; active compounds read low | B-score at 10 µM | hit rate 0.92% among 310,000;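 active = B-score of the integrated calcium signal more than 4 SD below the library mean, with starting fluorescence not abnormally high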;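 note: negative B-score means reduced calcium response which marks RGS4 activation or potentiation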
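Also added: carbachol at ECmax as muscarinic agonist stimulus; Assay system: HEK293 cells with stable M3R and inducible RGS4; Timing: overnight RGS4 induction, 30 min dye load 37 °C, 20 min compound RT; Measured by: Fluo4-AM (2 µM) calcium-flux fluorescence, kinetic read.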
MrgX1 antag – blocks BAM8-22 activation of human MrgX1 receptor. Q96LB2. MRGX1-HEK293 calcium flux, Fluo-4, BAM8-22 antagonism; active compounds read low. B-score at 10 µM. hit rate 1.3% among 310,000;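 active = calcium-response B-score plate-corrected more than 3 library SD below zero, starting fluorescence within 5 deviations, no agonist response on first addition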;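 note: peak minus trough fluorescence over baseline after final BAM8-22 challenge near maximal dose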
MrgX1 ag – agonists of human MrgX1 receptor. MrgX1-HEK293 cells, Fluo-4 calcium fluorescence, agonist mode; active compounds read high. Q96LB2. B-score at 10 µM. hit rate 0.44% among 310,000;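 active = calcium response B-score plate-corrected fluorescence ratio at least 3 library SD, with starting fluorescence B-score inside 5 SD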
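Test system: HEK293 cells stably expressing human MrgX1 receptor; Input: fifteen thousand cells per well; Dosing: compound delivered in addition one of three; Schedule: overnight seeding, then 1 h dark dye loading; Technique: Fluo-4 NW calcium fluorescence; Measure: B-scored fluorescence response ratio; Controls: positive and negative controls per plate.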
RGS4 inh valid – RGS4 inhibitor validation. shares compounds with RGS4 inh. HEK293 M3R/RGS4, carbachol calcium Fluo-4 fluorescence; carbachol added at its EC20; 0 = buffer wells, 100 = carbachol control. calcium response, % at 10 µM. hit rate 65% among 1,700. AID 492999;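 active = duplicate-averaged calcium response above the buffer-only control mean plus 5 SD of those controls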;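 note: integrated fluorescence ratio F max minus min over baseline F0; higher response in RGS4-induced cells means RGS4 inhibition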
RGS4 uninduced – non-induced cell nonspecific activity of RGS4 inhibitors | activity (percent), % at 10 µM | hit rate 20% among 1,900 | HEK293 M3R non-induced, carbachol calcium Fluo-4; submaximal (EC20) carbachol stimulus; buffer wells 0%, carbachol control wells 100% | AID 493000 | shares compounds with RGS4 inh; call rule not given here;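 note: RGS4 induction absent so cells express M3R without RGS4; higher means more calcium signal and flags a non-specific hit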
RGS4 inh ctr2 – second counter-screen for RGS4 inhibitors: non-induced cells without carbachol. shares compounds with RGS4 inh. HEK293 M3R/RGS4 non-induced, Fluo-4 calcium, no carbachol; normalised: buffer wells 0%, carbachol wells 100%. calcium response (agonist-mode artifact), % at 10 µM. hit rate 22% among 1,900. AID 493001;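 active = duplicate-averaged calcium rise in uninduced cells above buffer wells' mean plus 5 SD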
MrgX1 ag confirm – confirmation of human MrgX1 receptor agonists; shares compounds with MrgX1 ag; MrgX1-HEK293, Fluo-4 calcium fluorescence, FDSS; activation, % at 10 µM; hit rate 78% among 600;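 active = calcium signal rise, corrected for plate position, at least 3 library SD high, with starting brightness within 5 such deviations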
MrgX1 allo conf – confirmation of human MrgX1 receptor positive allosteric modulators. shares compounds with MrgX1 PAM. MrgX1-HEK293, Fluo-4 calcium fluorescence, FDSS. activation (ratio percentage), % at 10 µM. hit rate 13% among 1,200. AID 602413;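 active = ratio at least 3 SD above the weak peptide control, stable starting fluorescence, no direct agonism earlier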;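 note: compound followed by low BAM8-22 agonist challenge near EC20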
MrgX1 antag conf – confirmation of human MrgX1 receptor antagonists. shares compounds with MrgX1 antag. MrgX1-HEK293, BAM8-22 calcium flux, Fluo-4; active compounds read low. remaining BAM8-22 calcium response % of control (active compounds read low), % at 10 µM. hit rate 19% among 2,300. AID 602420;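 active = remaining agonist calcium response no higher than 100% minus 3 SD of agonist-only control wells, with starting fluorescence near control levels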;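 note: agonist BAM8-22 given at a near maximal EC90 to ECmax level; peak minus minimum fluorescence divided by baseline after agonist addition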
HEK293 Ca flux – MrgX1 antagonist counter-screen hit in parental HEK293 cells | fluorescence ratio F(max-min)/F0 at 10 µM | shares compounds with MrgX1 antag | Fluo-4 calcium fluorescence, FDSS | hit rate 2% among 4,000;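 active = duplicate-averaged calcium fluorescence ratio at least three times the standard deviation of buffer wells, a nonspecific response in parental cells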
HEK293 Ca counter – activity in parental HEK293 cells without MrgX1. shares compounds with MrgX1 antag. hit rate 0.4% among 4,000. fluorescence ratio F(max-min)/F0 at 10 µM. AID 624114. parental HEK293 calcium flux, Fluo-4 fluorescence ratio; active compounds read high;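 active = calcium fluorescence ratio, averaged over duplicates, at least 3 SD of the buffer-well ratio, meaning a nonspecific response in receptor-free cells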;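 note: untransfected parental HEK293 lacking MrgX1 used as counterscreen for MrgX1 allosteric activators; fluorescence change taken during the second addition on a kinetic imager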
HEK293 Ca cntr2 – MrgX1 activator counter-screen hit in parental HEK293 cells | shares compounds with MrgX1 antag | Fluo-4 calcium fluorescence (FDSS); active compounds read high | fluorescence ratio F(max-min)/F0 at 10 µM | hit rate 8.7% among 4,000 | AID 624115;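 active = calcium fluorescence ratio at least three times the spread of buffer wells, meaning a non-specific response in parental cells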
The depositor's hits bear a star. Hits are enriched below; roughly 3.5% of the tested compounds scored in any of these assays.

How did O=C1/C(=C\c2ccc(O)c(O)c2)SC(=S)N1Cc1ccccc1 do in these assays?
MrgX1 PAM: inactive; RGS4 inh: 14*; RGS4 pot: inactive; MrgX1 antag: -12*; MrgX1 ag: inactive; RGS4 inh valid: 16%*; RGS4 uninduced: 36%*; RGS4 inh ctr2: 42%*; MrgX1 antag conf: inactive; HEK293 Ca flux: 0.31*; HEK293 Ca counter: inactive; HEK293 Ca cntr2: inactive

Results for CCOC(=O)C1=C(C)N(c2ccc(C)cc2)C(=O)/C1=C\c1ccc(O)c(OC)c1 ?
MrgX1 PAM: inactive; RGS4 inh: inactive; RGS4 pot: inactive; MrgX1 antag: inactive; MrgX1 ag: inactive

Results for CC(C(=O)Nc1cc(Cl)cc(Cl)c1)N1CCCC1 (stereo not given) ?
MrgX1 PAM: inactive; RGS4 inh: inactive; RGS4 pot: inactive; MrgX1 antag: inactive; MrgX1 ag: inactive

Results for CCOC(=O)/C=C/C(=O)Nc1ccc(S(=O)(=O)Nc2nccs2)cc1 ?
MrgX1 PAM: inactive; RGS4 inh: 5*; RGS4 pot: inactive; MrgX1 antag: inactive; MrgX1 ag: inactive; RGS4 inh valid: 23%*; RGS4 uninduced: inactive; RGS4 inh ctr2: inactive

How did COc1cc(/C=C2\C(=O)ON=C2c2ccccc2)cc(Br)c1O do in these assays?
MrgX1 PAM: inactive; RGS4 inh: 4.7*; RGS4 pot: inactive; MrgX1 antag: inactive; MrgX1 ag: 78*; RGS4 inh valid: 9.5%*; RGS4 uninduced: inactive; RGS4 inh ctr2: 281%*; MrgX1 ag confirm: inactive; HEK293 Ca flux: inactive; HEK293 Ca counter: inactive; HEK293 Ca cntr2: inactive

Results for Fc1ccc(-c2csc(Nc3ccccn3)n2)cc1 ?
MrgX1 PAM: inactive; RGS4 inh: inactive; RGS4 pot: inactive; MrgX1 antag: inactive; MrgX1 ag: inactive; RGS4 inh valid: inactive; RGS4 uninduced: inactive; RGS4 inh ctr2: inactive

Results for Cc1c(-c2nc(N)nc(Nc3ccccc3F)n2)oc2ccccc12 ?
MrgX1 PAM: 16*; RGS4 inh: inactive; RGS4 pot: inactive; MrgX1 antag: inactive; MrgX1 ag: inactive; RGS4 uninduced: inactive; RGS4 inh ctr2: inactive; MrgX1 allo conf: 59%*; HEK293 Ca flux: inactive; HEK293 Ca counter: inactive; HEK293 Ca cntr2: inactive
